This is an account of results in ChEMBL document CHEMBL1914368, “Imidazo[1,5-a]quinoxalines as irreversible BTK inhibitors for the treatment of rheumatoid arthritis” (Bioorg Med Chem Lett, 2011).

In data set [1] the target is T1, Tyrosine-protein kinase BTK (Homo sapiens, UniProt Q06187). The data set can be described thus: Inhibition of human full-length BTK expressed in Sf9 cells using FAM-Srctide peptide as substrate after 60 mins by TR-FRET Assay. A general note: Time-resolved FRET reads energy transfer from a long-lived donor to a nearby acceptor.
T1 sequence (Q06187 whole entry): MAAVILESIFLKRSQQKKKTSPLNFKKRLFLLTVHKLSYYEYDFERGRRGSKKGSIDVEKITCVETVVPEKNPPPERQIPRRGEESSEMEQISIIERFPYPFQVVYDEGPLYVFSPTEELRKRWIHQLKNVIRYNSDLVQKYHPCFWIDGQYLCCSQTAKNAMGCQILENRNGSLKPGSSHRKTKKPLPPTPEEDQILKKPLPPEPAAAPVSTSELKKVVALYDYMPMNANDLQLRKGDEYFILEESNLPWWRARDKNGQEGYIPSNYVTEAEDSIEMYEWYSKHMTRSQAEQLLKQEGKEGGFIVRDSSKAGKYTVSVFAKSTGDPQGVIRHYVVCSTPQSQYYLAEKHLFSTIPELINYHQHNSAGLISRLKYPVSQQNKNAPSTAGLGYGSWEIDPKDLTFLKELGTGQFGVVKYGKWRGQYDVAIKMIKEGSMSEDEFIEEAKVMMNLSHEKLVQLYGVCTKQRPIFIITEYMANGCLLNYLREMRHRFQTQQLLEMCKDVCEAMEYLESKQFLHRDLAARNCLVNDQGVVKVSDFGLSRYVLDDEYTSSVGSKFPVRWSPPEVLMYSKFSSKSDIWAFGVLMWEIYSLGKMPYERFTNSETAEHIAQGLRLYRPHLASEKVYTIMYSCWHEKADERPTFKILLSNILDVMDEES
In data set [2] the target is T2, Tyrosine-protein kinase Lyn (Homo sapiens, UniProt P07948). Nature of the data set: Inhibition of LYN-A expressed in Sf9 cells after 60 mins by TR-FRET Assay.
T2 sequence (P07948 whole entry): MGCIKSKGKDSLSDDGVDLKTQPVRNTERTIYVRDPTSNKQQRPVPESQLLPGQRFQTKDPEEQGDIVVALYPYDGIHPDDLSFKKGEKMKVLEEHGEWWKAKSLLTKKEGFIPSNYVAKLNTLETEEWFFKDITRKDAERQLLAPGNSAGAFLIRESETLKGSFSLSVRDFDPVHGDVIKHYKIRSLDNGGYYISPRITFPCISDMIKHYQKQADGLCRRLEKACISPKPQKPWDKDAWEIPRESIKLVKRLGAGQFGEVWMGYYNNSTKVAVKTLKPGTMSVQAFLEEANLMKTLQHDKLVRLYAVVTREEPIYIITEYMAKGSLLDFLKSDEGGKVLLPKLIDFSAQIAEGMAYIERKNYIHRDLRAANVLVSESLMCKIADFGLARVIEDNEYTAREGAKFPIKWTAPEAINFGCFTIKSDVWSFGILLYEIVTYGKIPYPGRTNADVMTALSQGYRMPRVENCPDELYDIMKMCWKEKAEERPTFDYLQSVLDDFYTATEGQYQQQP
A short description of data set [3]: Inhibition of anti-IgM-stimulated human B cell proliferation assessed as [3H]thymidine incorporation preincubated for 30 mins measured after 3 days. The class given is functional, cell-based. The note with it: Homo sapiens, B-cell; read-out: IC50. A general note: Dividing cells build labelled thymidine or BrdU into new DNA.
For data set [4], the target named is T3, Aryl hydrocarbon receptor (Mus musculus, UniProt P30561).
T3 sequence (P30561 whole entry): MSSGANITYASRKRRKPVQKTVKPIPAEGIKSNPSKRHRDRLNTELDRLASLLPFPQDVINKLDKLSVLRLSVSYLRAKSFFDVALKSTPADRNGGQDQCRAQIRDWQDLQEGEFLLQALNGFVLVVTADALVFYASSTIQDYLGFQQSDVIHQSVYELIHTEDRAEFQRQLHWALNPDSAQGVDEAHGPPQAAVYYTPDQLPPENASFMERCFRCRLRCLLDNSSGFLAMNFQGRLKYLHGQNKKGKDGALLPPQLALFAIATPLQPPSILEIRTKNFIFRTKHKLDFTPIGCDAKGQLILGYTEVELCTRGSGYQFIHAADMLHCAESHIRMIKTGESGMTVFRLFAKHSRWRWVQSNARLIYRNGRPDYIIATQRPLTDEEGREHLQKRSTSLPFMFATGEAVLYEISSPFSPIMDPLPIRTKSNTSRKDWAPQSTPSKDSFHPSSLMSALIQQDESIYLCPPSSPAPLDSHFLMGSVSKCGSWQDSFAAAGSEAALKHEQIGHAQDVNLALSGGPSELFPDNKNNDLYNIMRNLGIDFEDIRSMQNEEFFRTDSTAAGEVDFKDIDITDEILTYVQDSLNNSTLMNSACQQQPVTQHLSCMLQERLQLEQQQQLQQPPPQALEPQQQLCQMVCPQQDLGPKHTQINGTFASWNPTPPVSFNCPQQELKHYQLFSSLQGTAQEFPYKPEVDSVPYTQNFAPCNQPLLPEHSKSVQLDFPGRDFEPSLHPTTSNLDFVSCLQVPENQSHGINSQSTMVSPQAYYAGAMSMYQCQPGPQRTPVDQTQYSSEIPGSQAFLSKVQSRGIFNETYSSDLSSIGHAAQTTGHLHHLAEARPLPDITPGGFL
The data set can be described thus: Agonist activity at Ah receptor in genetically engineered mouse cells expressing firefly luciferase gene by CALUX transactivational assay. The class given is functional.

In data set [5] the target is T4, Proto-oncogene tyrosine-protein kinase Src (Homo sapiens, UniProt P12931). Nature of the data set: Inhibition cSRC expressed in Sf9 cells after 60 mins by TR-FRET Assay.
T4 sequence (P12931 2-536 limits assumed): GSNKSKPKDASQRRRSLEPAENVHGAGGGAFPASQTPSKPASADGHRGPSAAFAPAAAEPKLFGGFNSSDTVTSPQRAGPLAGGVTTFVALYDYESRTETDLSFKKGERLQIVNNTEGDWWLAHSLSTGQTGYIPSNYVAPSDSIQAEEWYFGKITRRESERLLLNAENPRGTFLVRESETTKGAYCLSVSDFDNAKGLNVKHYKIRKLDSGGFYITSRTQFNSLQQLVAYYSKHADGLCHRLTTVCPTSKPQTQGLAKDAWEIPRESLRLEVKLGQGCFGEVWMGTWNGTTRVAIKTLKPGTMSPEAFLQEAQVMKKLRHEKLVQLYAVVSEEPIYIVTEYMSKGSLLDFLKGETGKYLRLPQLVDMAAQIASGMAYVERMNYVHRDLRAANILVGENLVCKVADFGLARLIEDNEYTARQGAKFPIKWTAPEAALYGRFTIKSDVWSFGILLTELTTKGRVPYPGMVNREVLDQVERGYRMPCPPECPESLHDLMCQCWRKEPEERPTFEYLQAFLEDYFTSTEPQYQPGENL
The target of data set [6] is T1, Tyrosine-protein kinase BTK. Nature of the data set: Inhibition of human full-length BTK expressed in Sf9 cells using FAM-Srctide peptide as substrate preincubated for 60 mins measured after 60 mins by TR-FRET Assay. The method in brief: (§1)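 The compound was pre-incubated with the kinase before the enzymatic reaction was started. IC50 values are averages of two or more determinations.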

Data set [7] deals with T2, Tyrosine-protein kinase Lyn. Nature of the data set: Inhibition of LYN-A expressed in Sf9 cells preincubated for 60 mins measured after 60 mins by TR-FRET Assay. The method in brief: as §1
In data set [8] the target is Tyrosine-protein kinase Lck (Homo sapiens, UniProt P06239). The data set can be described thus: Inhibition of C-terminal His6-tagged human full-length LCK expressed in Sf9 cells preincubated for 60 mins measured after 60 mins by TR-FRET Assay.
Sequence of Tyrosine-protein kinase Lck (P06239 whole entry): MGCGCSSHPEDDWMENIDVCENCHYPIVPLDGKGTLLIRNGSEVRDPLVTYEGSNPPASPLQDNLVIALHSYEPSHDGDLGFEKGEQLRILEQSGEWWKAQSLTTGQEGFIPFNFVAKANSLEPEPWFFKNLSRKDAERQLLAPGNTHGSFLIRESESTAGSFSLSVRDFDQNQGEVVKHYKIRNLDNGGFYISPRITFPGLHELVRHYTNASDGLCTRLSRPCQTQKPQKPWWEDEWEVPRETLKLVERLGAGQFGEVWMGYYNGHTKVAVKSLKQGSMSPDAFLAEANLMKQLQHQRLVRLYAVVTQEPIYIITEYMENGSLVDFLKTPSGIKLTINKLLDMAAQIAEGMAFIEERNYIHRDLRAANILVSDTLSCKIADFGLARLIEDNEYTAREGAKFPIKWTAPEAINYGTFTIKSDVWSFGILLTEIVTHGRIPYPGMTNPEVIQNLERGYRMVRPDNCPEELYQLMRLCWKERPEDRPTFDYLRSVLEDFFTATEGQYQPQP
For data set [9], the target named is T4, Proto-oncogene tyrosine-protein kinase Src. The data set can be described thus: Inhibition cSRC expressed in Sf9 cells preincubated for 60 mins measured after 60 mins by TR-FRET Assay.
Data set [10] addresses T5, Epidermal growth factor receptor (Homo sapiens, UniProt P00533). The data set can be described thus: Inhibition of EGFR preincubated for 60 mins measured after 60 mins by TR-FRET Assay.
Data set [11] concerns the target T5, Epidermal growth factor receptor. Nature of the data set: Inhibition of EGFR after 60 mins by TR-FRET Assay.
Data set [12] is described as follows: AUC (0 to infinity) in mouse at 2 mg/kg, iv. Particulars: plasma. More on the design: time infinity, dose 2 mg/kg, route intravenous. Type of data set: ADME, organism-based.
Data set [13] can be described thus: AUC (0 to infinity) in mouse at 10 mg/kg, po. Type of data set: ADME, organism-based. The arrangement: time infinity, dose 10 mg/kg, route oral. The note with it: plasma.
Data set [14] can be described thus: Half life in mouse at 2 mg/kg, iv. Type of data set: ADME, organism-based. The arrangement: dose 2 mg/kg, route intravenous. The note with it: in vivo.
Data set [15] is described as follows: Half life in mouse at 10 mg/kg, po. Type of data set: ADME, organism-based. More on the design: dose 10 mg/kg, route oral. Particulars: in vivo.
Data set [16] in a line: Clearance in mouse at 2 mg/kg, iv. More on the design: dose 2 mg/kg, route intravenous. The class given is ADME, organism-based. The note with it: in vivo.
Data set [17] can be described thus: Volume of distribution at steady state in mouse at 2 mg/kg, iv. The note with it: in vivo, read-out: Vdss. More on the design: dose 2 mg/kg, route intravenous. The class given is ADME, organism-based. The method in brief: (§2)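 Mouse pharmacokinetics from single dosing at 2 mg/kg iv and 10 mg/kg po. The study derived AUC, T1/2, clearance, Vss, Tmax, Cmax and oral bioavailability (%F) from the paired iv and po arms.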

Data set [18] can be described thus: Tmax in mouse at 10 mg/kg, po. The arrangement: dose 10 mg/kg, route oral. The class given is ADME, organism-based. The note with it: in vivo. The method in brief:
as §2

Data set [19] in a line: Cmax in mouse at 10 mg/kg, po. The class given is ADME, organism-based. The arrangement: dose 10 mg/kg, route oral. The note with it: in vivo.
A short description of data set [20]: Oral bioavailability in mouse at 10 mg/kg. Particulars: in vivo. The class given is ADME, organism-based. The method in brief:
as §2

T5 sequence (P00533 whole entry): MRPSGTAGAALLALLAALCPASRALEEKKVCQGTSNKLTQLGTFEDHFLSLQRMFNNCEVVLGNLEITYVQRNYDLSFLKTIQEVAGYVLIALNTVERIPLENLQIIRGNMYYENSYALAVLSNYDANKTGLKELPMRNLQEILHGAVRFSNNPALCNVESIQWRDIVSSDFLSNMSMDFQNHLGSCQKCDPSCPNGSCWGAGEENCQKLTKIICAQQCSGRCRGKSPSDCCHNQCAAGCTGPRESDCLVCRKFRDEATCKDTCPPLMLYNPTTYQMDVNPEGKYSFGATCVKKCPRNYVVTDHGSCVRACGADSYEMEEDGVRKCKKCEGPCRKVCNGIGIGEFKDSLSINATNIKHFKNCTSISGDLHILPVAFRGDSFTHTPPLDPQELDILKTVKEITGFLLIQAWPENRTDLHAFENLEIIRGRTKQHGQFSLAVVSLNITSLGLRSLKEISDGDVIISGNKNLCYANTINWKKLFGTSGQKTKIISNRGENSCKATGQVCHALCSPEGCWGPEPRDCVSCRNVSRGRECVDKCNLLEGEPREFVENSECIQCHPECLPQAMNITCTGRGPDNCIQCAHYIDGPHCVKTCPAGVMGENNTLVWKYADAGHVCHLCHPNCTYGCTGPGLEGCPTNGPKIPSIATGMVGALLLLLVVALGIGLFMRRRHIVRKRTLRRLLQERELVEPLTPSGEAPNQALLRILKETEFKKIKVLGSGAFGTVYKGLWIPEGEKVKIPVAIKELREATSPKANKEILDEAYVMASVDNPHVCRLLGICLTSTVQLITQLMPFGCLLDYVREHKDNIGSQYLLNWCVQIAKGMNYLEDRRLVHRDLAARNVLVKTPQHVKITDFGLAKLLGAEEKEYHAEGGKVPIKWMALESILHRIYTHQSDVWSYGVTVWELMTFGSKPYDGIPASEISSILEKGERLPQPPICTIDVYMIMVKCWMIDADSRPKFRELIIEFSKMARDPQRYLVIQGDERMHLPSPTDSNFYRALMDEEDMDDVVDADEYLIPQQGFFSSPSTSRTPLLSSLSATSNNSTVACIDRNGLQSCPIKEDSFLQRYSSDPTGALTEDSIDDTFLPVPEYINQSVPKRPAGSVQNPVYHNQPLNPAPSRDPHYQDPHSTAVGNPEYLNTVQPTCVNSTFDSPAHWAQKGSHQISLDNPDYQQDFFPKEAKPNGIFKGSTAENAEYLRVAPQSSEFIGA

Take `Cc1ccc(F)cc1Nc1nc2ccc(N(C)C(=O)/C=C/CN(C)C)cc2n2cncc12`: the IC50 worked out at 3.33 nM in data set [1], 1420 nM in data set [2] and 4.88 nM in data set [3]. Also, the EC50 in [4] was more than 10000 nM.
For the compound `Cc1cc(F)ccc1Oc1nc2ccc(N(C)C(=O)/C=C/CN(C)C)cc2n2cncc12`, the concentration for half-maximal inhibition (IC50) is 6.58 nM in data set [1], 3730 nM in data set [2] and 228 nM in data set [3]. Moreover, the EC50 in [4] is more than 10000 nM.
Regarding `Cc1ccc(F)cc1Nc1nc2cc(Cl)c(N(C)C(=O)/C=C/CN(C)C)cc2n2cncc12`, the concentration for half-maximal inhibition (IC50) in [1] was 3.98 nM; in [2], 3390 nM; in data set [3], 5.84 nM; in data set [5], 1620 nM; in data set [6], 2.6 nM; in data set [7], 3020 nM. In addition, the IC50 in [8] is 2790 nM; in data set [9] it was 410 nM; in data set [10] it was 3.35 nM; in data set [11], 68 nM. Besides, the EC50 in data set [4] is more than 10000 nM. Also, the AUC(0-inf) worked out at 1120 ng·h/mL in [12] and 3620 ng·h/mL in [13]. The half-life in data set [14] was 2.2 h; in data set [15] it was 2.7 h. The compound further returned a clearance in [16] of 26.6 mL/min/kg. In addition, in data set [17], the Vd amounted to 4.51 L/kg. Further, the Tmax in [18] was found to be 3 h. In [19], this compound registered a peak concentration (Cmax) of 454 ng/mL. In data set [20], this compound came in with a bioavailability of 58%.
With `Clc1cc2c(cc1Cl)Oc1cc(Cl)c(Cl)cc1O2` [2,3,7,8-TETRACHLORODIBENZO-P-DIOXIN], a half-maximal effect in data set [4] (EC50) was put at 0.03 nM.

A word on the IC50: it is the point on the concentration scale where inhibition reaches its midpoint. What is called EC50 is the concentration needed to bring the measured effect to its halfway point. The low end stands for an effect from little substance, the high end for a need for much substance. Usually AUC(0-inf) stands for total exposure, with the tail of the curve extrapolated. Lower therefore signals low exposure. The term half-life denotes the time in which the quantity being followed falls by half. Lower therefore signals rapid decline. As a reminder, the clearance is a measure of how efficiently the substance is removed, as volume per time. For orientation: Tmax means the time at which the peak concentration occurs. Broadly, the Cmax is the highest concentration seen after dosing. A word on the bioavailability: it is dose-corrected exposure relative to a reference, in per cent. Read a high bioavailability as much systemic uptake.
